Results pooled from the literature.
Lines come from different studies, so protocols differ.
Target: Serine/threonine-protein kinase 10 (STK10, Homo sapiens, UniProt O94804)

Structure (SMILES) | observed | action | method | cells | concentration | measurement | result
Nc1nc(Nc2ccc(S(N)(=O)=O)cc2)nn1C(=O)c1c(F)cccc1F | cell-free assay |  |  |  | 0.5 µM | remaining signal | 17%
CN1CC(Oc2cnc(C#N)cc2-c2ccn3nc(NC(=O)C4CC4)cc3c2)C1 | enzyme activity | inhibitor |  |  | 1 µM | inhibition | 30%
Cc1c[nH]c2nccc(Oc3c(F)cc(Nc4cc(Cl)nc(N)n4)cc3F)c12 | cell-free assay |  | competition with immobilised ligand |  | 0.1 µM | remaining binding | 100%
C#Cc1cccc(Nc2ncnc3cc(OCCOC)c(OCCOC)cc23)c1 | cell-free assay |  |  |  | 0.5 µM | remaining signal | 20.3%
O=C(O)[C@H]1[C@H](Cn2nnc3ccccc3c2=O)CC[C@@H]1C(=O)c1ccc(OCCC2CCOCC2)cc1 | cell-free assay |  | competition with immobilised ligand |  | 1 µM | remaining binding | 100%
CCN1CCN(Cc2ccc(NC(=O)c3ccc(C)c(/C=C/c4cnc5[nH]ccc5c4OC)c3)cc2C(F)(F)F)CC1 | target engagement in cells | inhibitor | chemoproteomics | A-375 | 50 nM | inhibition | -39.1%
COc1cc2nccc(Oc3ccc(NC(=O)Nc4ccc(F)cc4F)c(F)c3)c2cc1OC | thermal stability |  | DSF |  | 10 µM | ΔTm | > 10 °C
CCN(CC)CCNC(=O)c1c(C)[nH]c(/C=C2\C(=O)Nc3ccc(F)cc32)c1C | enzyme activity | inhibitor |  |  | 10 µM | inhibition | 83%
Nc1cnc(N2CCc3cc(S(=O)(=O)Nc4c(F)cc(Cl)cc4F)cc(N4CCCC4=O)c32)nc1 | cell-free assay |  | competition with immobilised ligand |  | 1 µM | remaining binding | 100%
CC(C)(O)[C@H]1CC[C@H](Nc2ccc3ncc(-c4cccc(C(F)(F)F)c4)n3n2)CC1 | enzyme activity | inhibitor |  |  | 1 µM | remaining activity | 63.8%
CC/C(=N\NC(=O)NCc1cccc(O)c1)c1ccc(O)c(C)c1O | enzyme activity | inhibitor |  |  | 0.1 µM | inhibition | 1%
Cn1nc(C(F)(F)F)cc1-c1cnc(N2CCc3cc(S(=O)(=O)Nc4c(F)cc(Cl)cc4F)cc(N4CCCC4=O)c32)nc1 | cell-free assay |  | competition with immobilised ligand |  | 1 µM | remaining binding | 94%
Nc1ncnc2occ(-c3ccc(NC(=O)Nc4cc(C(F)(F)F)ccc4F)cc3)c12 | cell-free assay | inhibitor |  |  | 20 µM | remaining signal | 0%
O=C(Nc1cnn(-c2csc(C(=O)NC3COC3)c2)c1)Nc1ccccc1Cl | enzyme activity | inhibitor |  |  | 5 µM | remaining activity | 87.9%
CN([C@@H]1CCc2c(CC(=O)O)c3ccccc3n2C1)S(=O)(=O)c1ccc(F)cc1 | cell-free assay |  | competition with immobilised ligand |  | 1 µM | remaining binding | 100%
CCN1CCN(Cc2ccc(NC(=O)c3ccc(C)c(Oc4ccnc5[nH]ccc45)c3)cc2C(F)(F)F)CC1 | target engagement in cells | inhibitor | chemoproteomics | A-375 | 0.5 µM | inhibition | -177%
O=S(=O)(NC1CCC(c2cc(F)ccc2F)(S(=O)(=O)c2ccc(Cl)cc2)CC1)C(F)(F)F (centres unmarked) | cell-free assay |  | competition with immobilised ligand |  | 1 µM | remaining binding | 100%
CNC(=O)c1cc(Oc2ccc(NC(=O)Nc3ccc(Cl)c(C(F)(F)F)c3)cc2)ccn1 | enzyme activity | inhibitor |  |  | 0.3 µM | inhibition | 43%
O=C1NC(=O)c2cc(Nc3ccc(F)cc3)c(Nc3ccc(F)cc3)cc21 | cell-free assay |  |  |  | 0.5 µM | remaining signal | 79.2%
Cc1ccc(C(=O)Nc2ccc(CN3CCN(C)CC3)c(C(F)(F)F)c2)cc1C#Cc1cnc2cccnn12 | enzyme activity | inhibitor |  |  | 23.5 nM | remaining activity | 0.05%
Cc1cc(NC(=O)c2cccc3cc(-c4cccc5[nH]nc(N)c45)ccc23)ccc1F | enzyme activity | inhibitor |  |  | 0.1 µM | activity vs control | 97%
N#CCCc1ccc2c(c1)-c1[nH]c3ccc([N+](=O)[O-])cc3c1CC(=O)N2 | cell-free assay |  |  |  | 0.5 µM | remaining signal | 74.1%
CNCc1ccccc1-c1csc([C@H](C)Nc2nc(C)nc3cc(OC)c(OC)cc23)c1 | cell-free assay |  | competition with immobilised ligand |  | 1 µM | remaining binding | 100%
